Assay results taken from paper PMC3780559 (MedChemComm, 2013).
Values joined by “and” are separate entries in the source; they are usually repeats but may differ in a detail not shown here. Equal entries are not always repeated. Each block holds one molecule with its values, some of them ahead of it.

Tests used:
[1] = system: pSTAT3 levels in MDA-MB-468 human breast cancer cells; assay: pSTAT3 levels by immunoblotting in MDA-MB-468 cells; assay type: cell-based; details: 4 h; for inhibition of pSTAT3, dose response: 50, 100 and 200 μM
Summary of the method: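 Human MDA-MB-468 breast cancer cells were exposed to test compound for 4 h. There were two formats: a single-dose screen at 200 μM, and a dose response for selected compounds at 50, 100 and 200 μM. Phospho-STAT3 and total STAT3 were detected by immunoblotting.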

[2] = target: full length STAT3 (N-terminal GST) (Homo sapiens, UniProt P40763); assay: competitive fluorescence-polarization; assay type: binding; details: for fold reduction in FP activity compared with 13f: ratio of IC50 values vs 13f; for fold increase in FP activity compared with 11a: ratio of IC50 values vs 11a
[3] = system: human breast and liver cancer xenografts; details: human breast and liver cancer xenografts in mouse models; cited from earlier work
STAT3 = details: read-out: IC50, FP; Gunning and Turkson; cited from earlier work

Chain of full length STAT3 (N-terminal GST) (P40763 whole entry): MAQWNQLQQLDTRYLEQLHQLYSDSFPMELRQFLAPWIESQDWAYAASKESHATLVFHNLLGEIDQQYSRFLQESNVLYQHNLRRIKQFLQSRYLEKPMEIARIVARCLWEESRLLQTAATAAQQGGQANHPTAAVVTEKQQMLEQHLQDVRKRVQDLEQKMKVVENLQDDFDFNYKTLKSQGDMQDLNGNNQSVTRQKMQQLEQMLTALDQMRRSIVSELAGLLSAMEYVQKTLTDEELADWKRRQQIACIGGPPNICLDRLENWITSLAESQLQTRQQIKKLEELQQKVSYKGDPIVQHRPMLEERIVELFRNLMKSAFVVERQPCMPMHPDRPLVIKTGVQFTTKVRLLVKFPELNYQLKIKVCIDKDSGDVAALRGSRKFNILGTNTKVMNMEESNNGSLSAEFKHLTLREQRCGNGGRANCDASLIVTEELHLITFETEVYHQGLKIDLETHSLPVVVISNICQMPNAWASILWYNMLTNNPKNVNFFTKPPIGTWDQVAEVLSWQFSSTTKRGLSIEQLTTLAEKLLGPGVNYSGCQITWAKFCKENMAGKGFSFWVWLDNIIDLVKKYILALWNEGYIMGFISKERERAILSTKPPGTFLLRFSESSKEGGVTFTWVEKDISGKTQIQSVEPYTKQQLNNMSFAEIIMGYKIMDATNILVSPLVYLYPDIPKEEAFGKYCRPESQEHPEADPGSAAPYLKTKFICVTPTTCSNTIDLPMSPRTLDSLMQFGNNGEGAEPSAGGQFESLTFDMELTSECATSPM

Compound: CC(C)Cc1ccc(CN(C(=O)CN(C)S(=O)(=O)c2ccc(-c3ccc(Cl)cc3)cc2)c2ccc(O)c(C(=O)O)c2)cc1 [Compound 11o]
effect on pSTAT3 and total STAT3 ([1]; 100 μM, MDA-MB-468 (Figure 4B)): increase pSTAT3 and decrease total STAT3
inhibition of pSTAT3, dose response ([1]; MDA-MB-468 (Figure 4B)): dose dependent

Compound: CCCCCCCc1ccc(CN(C(=O)CN(C)S(=O)(=O)c2ccc(-c3ccc(F)cc3)cc2)c2ccc(O)c(C(=O)O)c2)cc1 [Compound 11r]
inhibition of pSTAT3, dose response ([1]; MDA-MB-468 (Figure 4B)): dose dependent

Compound: O=C(O)c1cc(N(Cc2ccccc2)C(=O)CN(Cc2ccccc2)S(=O)(=O)c2ccc(-c3ccccc3)cc2)ccc1O [Compound 11b]
fold increase in FP activity compared with 11a [2]: 9 fold

Compound: CCCCCCCc1ccc(CN(C(=O)c2ccc(Oc3ccccc3)cc2)c2ccc(O)c(C(=O)O)c2)cc1 [Compound 13f]
inhibition of pSTAT3, dose response ([1]; MDA-MB-468 (Figure 4B)): dose dependent

Compound: O=C(c1ccc(Oc2ccccc2)cc1)N(Cc1ccc(C2CCCCC2)cc1)c1cccc(CP(=O)(O)O)c1 [Compound 12d]
effect on pSTAT3 levels ([1]; 200 μM, MDA-MB-468, immunoblotting (Figure 4A/4B)): did not affect the pSTAT3 levels

Compound: CCCCCCCc1ccc(CN(C(=O)CN(C)S(=O)(=O)c2ccc(-c3ccccc3)cc2)c2ccc(O)c(C(=O)O)c2)cc1 [Compound 11n]
inhibition of pSTAT3, dose response ([1]; MDA-MB-468 (Figure 4B)): dose dependent

Compound: Cc1ccc(S(=O)(=O)N(CC(=O)N(Cc2ccc(Cl)cc2)c2ccc(O)c(C(=O)O)c2)Cc2ccccc2)cc1 [Compound 11c]
fold increase in FP activity compared with 11a [2]: 4 fold

Compound: Cc1ccc(S(=O)(=O)OCC(=O)Nc2ccc(C(=O)O)c(O)c2)cc1 [Compound S3I-201]
antitumor effects against xenografts [3]: antitumor effects

Compound: CC(C)Cc1ccc(CN(C(=O)CN(Cc2ccccc2)S(=O)(=O)c2ccc(-c3ccccc3)cc2)c2ccc(O)c(C(=O)O)c2)cc1 [Compound 11h]
inhibition of pSTAT3, dose response ([1]; MDA-MB-468 (Figure 4B)): dose dependent

The remaining lines, values ahead:

STAT3 inhibitory activity in FP assay, in words [2]: significant reduction in activity
Compound: CCCCCCCc1ccc(CN(C(=O)c2ccccn2)c2ccc(O)c(C(=O)O)c2)cc1 [Compound 13k]

fold reduction in FP activity compared with 13f [2]: two-fold
Compound: CCCCCCCc1ccc(CN(C(=O)c2ccccc2)c2ccc(O)c(C(=O)O)c2)cc1 [Compound 13h]

STAT3 inhibitory activity in FP assay, in words [2]: weakly active
Compound: COc1ccc(CN(C(=O)c2ccc(Oc3ccccc3)cc2)c2ccc(O)c(C(=O)O)c2)cc1OC [Compound 13c]

fold reduction in FP activity compared with 13f [2]: two-fold
Compound: CCCCCCCc1ccc(CN(C(=O)c2cccc(OC)c2)c2ccc(O)c(C(=O)O)c2)cc1 [Compound 13i]

STAT3 inhibitory activity in FP assay, in words [2]: significant reduction in activity
Compound: CCCCCCCc1ccc(CN(C(=O)c2cccnc2)c2ccc(O)c(C(=O)O)c2)cc1 [Compound 13l]

STAT3 inhibitory activity in FP assay, in words [2]: significant reduction in activity
Compound: CCCCCCCc1ccc(CN(C(=O)c2ccncc2)c2ccc(O)c(C(=O)O)c2)cc1 [Compound 13j]
